Data as given in ChEMBL document CHEMBL3797057, “Synthesis and bioevaluation of substituted chalcones, coumaranones and other flavonoids as anti-HIV agents” (Bioorg Med Chem, 2016).
Calls of active or inactive are those of the source. The calls are words filed in the database; no cut-off is given here.

Assays:
[1] = system: Human immunodeficiency virus 1; test: Antiviral activity against HIV1 infected in human TZM-bl cells assessed as inhibition of viral infection at 10 uM preincubated with cells for 5 mins followed by viral infection measured after 24 hrs by Bright Glo luciferase reporter gene assay relative to control; type: functional; conditions: for inhibition at 10 µM: Human immunodeficiency virus 1, TZM-bl
Summary of the method: (§1)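 TZM-bl cells at 50-60% confluence, in D10 medium, were pre-treated in triplicate with 10 µM compound or DMSO vehicle, for 5 min or 3 h. Virus was then added at 60 TCID50/0.1mL (MOI=0.01). After 24 h the cells were lysed for luciferase, read over 5 s/well. Result is % reduction in relative light units versus the virus+DMSO control.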

[2] = Cytotoxicity against human TZM-bl cells assessed as inhibition of cell viability at 10 uM by CytoTox Glo assay relative to control; type: cell-based; conditions: for inhibition (INH): tzm, 10 µM; for cytotoxicity at 10 µM: TZM-bl cells, read-out: INH
Summary of the method: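 Replicate dishes of treated TZM-bl cells (50-60% confluent, compound at 10 µM in D10, triplicate) assayed with CytoTox Glo for dead and total cell numbers. Result is % difference in live-cell luminescence versus matched DMSO vehicle control.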

CHO = test: Cytotoxicity against CHO cells assessed as decrease in cell proliferation after 48 hrs by MTS assay; type: cell-based, Cricetulus griseus
Summary of the method: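 CHO cells plated at 10,000 cells/mL, in triplicate, incubated overnight. Compound then added from DMSO stock, final DMSO <1%. After 48 h at 37°C in 5% CO2, MTS reagent was added for 4 h and absorbance read at 490 nm. IC50 taken from the plot of relative A490 versus concentration.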

[3] = Cytotoxicity against human TZM-bl cells assessed as decrease in cell viability at IC50 by CytoTox Glo assay relative to control; type: cell-based
[4] = system: Human immunodeficiency virus 1; test: Antiviral activity against HIV1 BAL infected in human TZM-bl cells assessed as inhibition of viral infection; type: functional, organism-based; conditions: for IC50: Human immunodeficiency virus 1, BAL
Summary of the method: (§2)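 TZM-bl cells seeded at 6 × 10^4 cells/ml (6000 cells/well), left overnight, then at 50-60% confluence treated in triplicate with compound in D10 or DMSO vehicle. After 5 min, HIV-1 added at 60 TCID50/0.1mL (MOI=0.01). After 24 h at 37°C/5% CO2, cells lysed for Bright Glo luciferase. Inhibition is % reduction in RLU versus virus+DMSO control, with no-virus wells as baseline.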

[5] = system: Human immunodeficiency virus 1; test: Antiviral activity against HIV1 BAL infected in human PM1 cells assessed as inhibition of viral propagation at 5 uM preincubated with cells for 10 mins followed by viral infection measured after 2 hrs by p24 ELISA relative to control; type: functional; conditions: for inhibition at 5 µM: Human immunodeficiency virus 1, BAL
Summary of the method: (§3)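 PM1 cells (1.5 × 10^5/0.1 mL) in R20 (RPMI 1640, 20% FBS, 10mM HEPES) given compound or matched DMSO 10 min, then infected with HIV-1 BaL at 150 TCID50/0.1 mL (MOI=0.001) for 2 h. Cells washed, resuspended in fresh R20 with compound or vehicle. Supernatants taken day 3; culture continued to day 5, supernatant assayed for HIV p24 by ELISA.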

[6] = system: Human immunodeficiency virus 1; test: Antiviral activity against HIV1 infected in human TZM-bl cells assessed as inhibition of viral infection at 10 uM preincubated with cells for 3 hrs followed by viral infection measured after 24 hrs by Bright Glo luciferase reporter gene assay relative to control; type: functional; conditions: Human immunodeficiency virus 1, TZM-bl; summary of the method: as §1
[7] = Cytotoxicity against human PM1 cells assessed as inhibition of cell viability at 5 uM by trypan blue dye exclusion method relative to control; type: cell-based; conditions: for inhibition (INH): pm1, 5 µM; for cytotoxicity at 5 µM: PM1 cells, read-out: INH
Summary of the method: (§4)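 PM1 cells (1.5 × 10^5/0.1 mL) kept in R20 with compound or matched DMSO vehicle over the 5-day BaL propagation assay (10 min pre-treatment, 2 h infection, wash, re-treatment). Viability monitored by trypan blue dye exclusion.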

[8] = Cytotoxicity against human PM1 cells assessed as inhibition of cell viability at 10 uM by trypan blue dye exclusion method relative to control; type: cell-based; conditions: read-out: INH; summary of the method: as §4
[9] = system: Human immunodeficiency virus 1; test: Antiviral activity against HIV1 BAL infected in human PM1 cells assessed as inhibition of viral propagation at 10 uM preincubated with cells for 10 mins followed by viral infection measured after 2 hrs by p24 ELISA relative to control; type: functional; conditions: for inhibition at 10 µM: Human immunodeficiency virus 1, BAL; summary of the method: as §3
[10] = Cytotoxicity against human TZM-bl cells assessed as decrease in cell metabolic activity up to 10 uM by MTT reduction assay; type: ADME, cell-based
Summary of the method: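 Confluent TZM-bl cells exposed to compound up to 10 µM or matched vehicle; cell metabolic activity monitored by MTT reduction assay. Mean ± SEM, n=3.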

[11] = system: Human immunodeficiency virus 1; test: Antiviral activity against HIV1 93UG067 clinical isolate infected in human TZM-bl cells assessed as inhibition of viral infection; type: functional, organism-based; summary of the method: as §2
[12] = system: Human immunodeficiency virus 1; test: Antiviral activity against HIV1 93UG070 clinical isolate infected in human TZM-bl cells assessed as inhibition of viral infection; type: functional, organism-based; summary of the method: as §2
[13] = system: Human immunodeficiency virus 1; test: Antiviral activity against HIV1 92UG029 clinical isolate infected in human TZM-bl cells assessed as inhibition of viral infection; type: functional, organism-based; summary of the method: as §2
[14] = Cytotoxicity against human PM1 cells assessed as cell viability at 10 uM by trypan blue dye exclusion method relative to control; type: cell-based; conditions: read-out: Activity; summary of the method: as §4

In the case of `CCOc1ccc(Cl)cc1/C=C1\Oc2cccc(OCc3ccccc3)c2C1=O`, the inhibition at 10 µM [1] is reported as 15.7% and the “inhibition (INH)” value [2] is reported as “Not Active”.

In the case of `CCOc1ccc(Br)cc1/C=C/C(=O)c1ccccc1O`, the cytotoxicity at 10 µM [2] is reported as 51.9%.

In the case of `COc1ccccc1/C=C/C(=O)c1ccccc1O`, the inhibition [1] is reported as “inactive” and the cytotoxicity at 10 µM [2] is reported as 16.5%.

Work on `CCOc1ccc(Br)cc1/C=C1\Oc2cccc(OCc3ccccc3)c2C1=O` yielded an inhibition at 10 µM [1] of 12.6% and a cytotoxicity at 10 µM [2] of 8.4%.

Molecule `COc1ccc(Cl)cc1/C=C/C(=O)c1ccccc1O` has a cytotoxicity at 10 µM [2] of 99.5%.

`COc1cc(OC)c(/C=C/C(=O)c2ccccc2O)cc1Br` showed an inhibition at 10 µM [1] of 28.6% and a cytotoxicity at 10 µM [2] of 1.9%.

For `COc1ccc(Br)cc1C1CC(=O)c2ccccc2O1` (centres undefined), the “inhibition (INH)” value [2] was “Not Active”.

With `CCOc1ccc(Cl)cc1/C=C/C(=O)c1ccccc1O` the inhibition at 10 µM [1] was 86.1% and the cytotoxicity at 10 µM [2] was 86.4%.

Work on `COc1ccccc1-c1cc(=O)c2ccccc2o1` yielded a cytotoxicity at 10 µM [2] of 39.5%.

Molecule `COc1ccc(Br)cc1-c1cc(=O)c2ccccc2o1` has a cytotoxicity at 10 µM [2] of 23.6%.

Work on `COc1cc(Br)cc(/C=C/C(=O)c2ccccc2O)c1OC` yielded a cytotoxicity at 10 µM [2] of 72.3%.

Work on `COc1ccc(I)cc1/C=C/C(=O)c1ccccc1O` yielded an inhibition at 10 µM [1] of 99.7% and a cytotoxicity at 10 µM [2] of 99.6%.

`COc1ccc(Br)cc1/C=C1\Oc2cccc(OC)c2C1=O` gave an IC50 (CHO; Cricetulus griseus, CHO, 48 h, read-out: IC50) of 17.3 µM, an inhibition at 10 µM [1] of 9.2% and a cytotoxicity at 10 µM [2] of 0.2%.

In the case of `COc1ccc(C)cc1-c1oc2ccccc2c(=O)c1O`, the cytotoxicity at 10 µM [2] is reported as 4.8%.

In the case of `COc1ccc(Br)cc1-c1oc2ccccc2c(=O)c1O`, the Activity [3] is reported as “Non-toxic”, the inhibition at 10 µM [1] is reported as 22.4% and the “inhibition (INH)” value [2] is reported as “Not Active”. For the same molecule, the IC50 [4] was 43.7 µM.

In the case of `COc1ccc(C)cc1/C=C/C(=O)c1ccccc1O`, the cytotoxicity at 10 µM [2] is reported as 46.9%.

Molecule `CCOc1ccc(Cl)cc1/C=C/C(=O)c1c(O)cccc1OCc1ccccc1` has an inhibition at 5 µM [5] of 65.8%, an inhibition at 10 µM [6] of 79% and an inhibition at 10 µM [1] of 64.8%. For the same molecule, the cytotoxicity at 10 µM [2] was 8.7%, the “inhibition (INH)” value [7] was “Not Active” and the cytotoxicity at 10 µM [8] was 12.3%. For the same molecule, the inhibition at 10 µM [9] was 95.8%.

In the case of `COc1cc(Br)cc(-c2oc3ccccc3c(=O)c2O)c1OC`, the Activity [3] is reported as “Non-toxic”, the inhibition at 10 µM [1] is reported as 25.9% and the “inhibition (INH)” value [2] is reported as “Not Active”. The IC50 [4] was 30.9 µM.

For `COc1ccc(Br)cc1/C=C/C(=O)c1c(O)cccc1OCc1ccccc1`, the inhibition at 5 µM [5] was 80%, the Activity [10] was “Non-toxic” and the inhibition [11] was “Dose-dependent effect”. The inhibition [12] was “Dose-dependent effect”, the inhibition at 10 µM [6] was 90.5% and the Activity [3] was “Non-toxic”. For the same molecule, the inhibition at 10 µM [1] was 86.5%, the cytotoxicity at 10 µM [2] was 23.4% and the cytotoxicity at 5 µM [7] was 0.6%. For the same molecule, the cytotoxicity at 10 µM [8] was 61.7%, the inhibition at 10 µM [9] was 99.9% and the inhibition [4] was “Dose-dependent effect”. The IC50 [4] was 4.7 µM and the inhibition [13] was “Dose-dependent effect”.

`CCCCCCCCOc1ccc(Br)cc1/C=C/C(=O)c1c(O)cccc1OCc1ccccc1` gave an inhibition at 10 µM [6] of 27.9% and an inhibition at 10 µM [1] of under 10%.

With `COc1ccc(Br)cc1-c1cc(=O)c2c(OCc3ccccc3)cccc2o1` the Activity [3] was “Non-toxic”, the inhibition at 10 µM [1] was 16.4% and the cytotoxicity at 10 µM [2] was 6.5%. It also gave an IC50 [4] of 42.3 µM.

In the case of `COc1ccc(Br)cc1/C=C/C(=O)c1ccccc1O`, the cytotoxicity at 10 µM [2] is reported as 62.6%.

With `CCOc1ccc(Br)cc1-c1oc2ccccc2c(=O)c1O` the inhibition [5] was “inactive”, the inhibition at 10 µM [6] was 54.9% and the Activity [3] was “Non-toxic”. For the same molecule, the inhibition at 10 µM [1] was 51.7%, the “inhibition (INH)” value [2] was “Not Active” and the cytotoxicity at 5 µM [7] was 16.5%. It also gave a cytotoxicity at 10 µM [8] of 23.1%, an inhibition at 10 µM [9] of 1.3% and an IC50 [4] of 10.4 µM.

In the case of `COc1ccccc1-c1oc2ccccc2c(=O)c1O`, the Activity [3] is reported as “Non-toxic”, the inhibition at 10 µM [1] is reported as 21.3% and the “inhibition (INH)” value [2] is reported as “Not Active”. For the same molecule, the IC50 [4] was 30.4 µM.

In the case of `CCOc1ccc(Br)cc1/C=C/C(=O)c1c(O)cccc1OCc1ccccc1`, the inhibition at 5 µM [5] is reported as 72.2%, the inhibition at 10 µM [6] is reported as 89.9% and the inhibition at 10 µM [1] is reported as 60.2%. The “inhibition (INH)” value [2] was “Not Active”, the “inhibition (INH)” value [7] was “Not Active” and the viability at 10 µM [14] was 96.8%. It also gave an inhibition at 10 µM [9] of 92.3%.

Molecule `COc1ccccc1-c1cc(=O)c2c(O)cccc2o1` has an Activity [3] of 42%, an inhibition at 10 µM [1] of 83.8% and a cytotoxicity at 10 µM [2] of 44.5%. The IC50 [4] was 4.4 µM.

`CCOc1ccc(Cl)cc1-c1oc2ccccc2c(=O)c1O` showed an inhibition at 10 µM [6] of 54.1%, an Activity [3] of 20% and a cytotoxicity at 10 µM [2] of 21.9%. For the same molecule, the cytotoxicity at 10 µM [8] was 25.8%, the inhibition [9] was “inactive” and the IC50 [4] was 12.6 µM.

In the case of `COc1ccc(Cl)cc1-c1oc2ccccc2c(=O)c1O`, the cytotoxicity at 10 µM [2] is reported as 23.5%.

For `COc1ccc(I)cc1-c1oc2ccccc2c(=O)c1O`, the cytotoxicity at 10 µM [2] was 15.3%.

`COc1ccc(Br)cc1-c1cc(=O)c2c(O)cccc2o1` gave a cytotoxicity at 10 µM [2] of 34.8%.

In the case of `COc1cc(OC)c(-c2oc3ccccc3c(=O)c2O)cc1Br`, the inhibition at 10 µM [1] is reported as 43.6% and the “inhibition (INH)” value [2] is reported as “Not Active”.

For `COc1ccccc1/C=C/C(=O)c1c(O)cccc1OCc1ccccc1`, the IC50 (CHO; cho) was “ND(toxic)”.

`COc1ccc(Br)cc1/C=C/C(=O)c1ccc2ccccc2c1O` gave an Activity [3] of 90%, a cytotoxicity at 10 µM [2] of 19.9% and an IC50 [4] of 20 µM.

For `COc1ccc(Br)cc1/C=C/C(=O)c1c(O)cccc1OC`, the cytotoxicity at 10 µM [2] was 90.4%.
